Data published in ChEMBL document CHEMBL1147739, “Identification of the key residue of calcitonin gene related peptide (CGRP) 27-37 to obtain antagonists with picomolar affinity at the CGRP receptor” (J Med Chem, 2006).
*1 amine or outer side, *2 acyl side, *3 side chain or, on linkers, in order; H or OH if unused. Where a SMILES comes first, the peptide text is derived from it. [ ]: non-standard residue; d: D form. X2 = COC(=O)[C@@H]1[C@@H](N[*:1])[C@H]1C(=O)[*:2]; X1 = COC(=O)[C@H]1[C@H](N[*:1])[C@@H]1C(=O)[*:2]

Experiments:
[1] = target: T1, Calcitonin-gene-related peptide receptor, CALCRL/RAMP1 (Homo sapiens, UniProt O60894+Q16602); assay: Displacement of [3H-propionyl-K24] from halphaCGRP expressed in human neuroblastoma SK-N-MC cells; type: cell-based
Outline: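 Whole SK-N-MC cells, 3 million/mL in Tris pH 7.4 buffer with NaCl, MgCl2, Pefabloc and 1% BSA. Incubated 90 min at room temperature with 1 nM [3H-propionyl-K24]-hRCGRP 8-37 and competitor (10-5-10-14 M). Separated by centrifugation with a cold wash, then β-counted. IC50 by nonlinear regression, converted to Ki by Cheng-Prusoff with tracer KD. Three experiments in triplicate.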

[2] = target: T1, Calcitonin-gene-related peptide receptor, CALCRL/RAMP1; assay: Antagonist activity on halphaCGRP-induced cAMP accumulation at human neuroblastoma SK-N-MC cells; type: functional, cell-based; conditions: read-out: pA2 (converted)
Outline: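 SK-N-MC cells detached with PBS-EDTA, washed in HEPES/glucose Hank's, ~2 million cells/mL in buffer with 1 mM IBMX and 1% BSA. Preincubated 15 min at 37 °C, then 15 min with hRCGRP (10-5-10-12 M) alone or with fixed antagonist (10 or 100 nM). cAMP extracted with HCl, AlphaScreen read-out. Agonist EC50 shifts gave concentration ratios, and apparent pA2 = log((CR-1)/[B]). Three experiments in triplicate.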

[3] = target: T1, Calcitonin-gene-related peptide receptor, CALCRL/RAMP1; assay: Displacement of [125I-Tyr10] from halphaCGRP expressed in human neuroblastoma SK-N-MC cells; type: cell-based

T1 sequence (O60894 whole entry): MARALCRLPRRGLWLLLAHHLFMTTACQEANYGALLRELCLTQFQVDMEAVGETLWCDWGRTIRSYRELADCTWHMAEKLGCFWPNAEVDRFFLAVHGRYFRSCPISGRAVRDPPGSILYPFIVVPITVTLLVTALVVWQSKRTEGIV
T1 sequence (Q16602 whole entry): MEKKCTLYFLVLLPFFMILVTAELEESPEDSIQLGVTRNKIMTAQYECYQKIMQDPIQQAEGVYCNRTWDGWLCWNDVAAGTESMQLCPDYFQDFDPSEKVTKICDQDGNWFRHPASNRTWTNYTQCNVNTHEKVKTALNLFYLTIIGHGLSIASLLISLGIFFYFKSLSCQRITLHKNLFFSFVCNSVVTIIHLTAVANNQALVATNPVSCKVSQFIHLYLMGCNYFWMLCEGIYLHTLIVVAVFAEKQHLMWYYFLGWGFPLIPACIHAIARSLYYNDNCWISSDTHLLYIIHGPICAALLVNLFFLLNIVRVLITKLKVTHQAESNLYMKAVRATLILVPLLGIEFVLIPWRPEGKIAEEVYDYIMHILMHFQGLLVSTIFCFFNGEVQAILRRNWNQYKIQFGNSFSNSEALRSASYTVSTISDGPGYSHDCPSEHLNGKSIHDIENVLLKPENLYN

Compound | Ki [1] [nM] | Kb [2] [nM] | Ki [3] [nM]
COC(=O)[C@@H]1[C@@H](NC(=O)CNC(=O)[C@@H](NC(=O)[C@H](CC(=O)O)NC(=O)[C@@H](NC(=O)[C@@H]2CCCN2C(=O)[C@@H](NC(=O)[C@@H](N)Cc2ccccc2)C(C)C)[C@@H](C)O)C(C)C)[C@H]1C(=O)N[C@@H](Cc1ccccc1)C(=O)N[C@@H](C)C(=O)N[C@@H](Cc1ccccc1)C(=O)O (H-FVPTDVG[X2]FAF-OH) | > 10000 | – | –
COC(=O)[C@H]1[C@H](NC(=O)CNC(=O)[C@@H](NC(=O)[C@H](CC(=O)O)NC(=O)[C@@H](NC(=O)[C@@H]2CCCN2C(=O)[C@@H](NC(=O)[C@@H](N)Cc2ccccc2)C(C)C)[C@@H](C)O)C(C)C)[C@@H]1C(=O)N[C@@H](Cc1ccccc1)C(=O)N[C@@H](C)C(=O)N[C@@H](Cc1ccccc1)C(=O)O (H-FVPTDVG[X1]FAF-OH) | > 10000 | – | –
COC(=O)[C@H]1[C@H](NC(=O)CNC(=O)[C@@H](NC(=O)[C@H](CC(N)=O)NC(=O)[C@@H](NC(=O)[C@@H]2CCCN2C(=O)[C@@H](NC(=O)[C@@H](N)Cc2ccccc2)C(C)C)[C@@H](C)O)C(C)C)[C@@H]1C(=O)N[C@@H](Cc1ccccc1)C(=O)N[C@@H](C)C(=O)N[C@@H](Cc1ccccc1)C(=O)O (H-FVPTNVG[X1]FAF-OH) | > 10000 | – | –
COC(=O)[C@@H]1[C@@H](NC(=O)[C@@H](NC(=O)[C@@H](N)Cc2ccccc2)C(C)C)[C@H]1C(=O)N[C@H](C(=O)N[C@@H](CC(=O)O)C(=O)N[C@H](C(=O)NCC(=O)N1CCC[C@H]1C(=O)N[C@@H](Cc1ccccc1)C(=O)N[C@@H](C)C(=O)N[C@@H](Cc1ccccc1)C(=O)O)C(C)C)[C@@H](C)O | > 10000 | – | –
CC(C)[C@H](NC(=O)[C@H](CC(=O)O)NC(=O)[C@@H](NC(=O)[C@@H]1CCCCN1C(=O)[C@@H](NC(=O)[C@@H](N)Cc1ccccc1)C(C)C)[C@@H](C)O)C(=O)NCC(=O)N1CCC[C@H]1C(=O)N[C@@H](Cc1ccccc1)C(=O)N[C@@H](C)C(=O)N[C@@H](Cc1ccccc1)C(=O)O | > 10000 | – | –
COC(=O)[C@@H]1[C@@H](NC(=O)CNC(=O)[C@@H](NC(=O)[C@H](CC(N)=O)NC(=O)[C@@H](NC(=O)[C@@H]2CCCN2C(=O)[C@@H](NC(=O)[C@@H](N)Cc2ccccc2)C(C)C)[C@@H](C)O)C(C)C)[C@H]1C(=O)N[C@@H](Cc1ccccc1)C(=O)N[C@@H](C)C(=O)N[C@@H](Cc1ccccc1)C(=O)O (H-FVPTNVG[X2]FAF-OH) | > 10000 | – | –

Compounds with a lower Ki [1], results first:

Ki [1] [nM] | Kb [2] [nM] | Ki [3] [nM] | Compound
0.02 | 6.31 | – | CC(C)[C@H](NC(=O)[C@H](CC(=O)O)NC(=O)[C@@H](NC(=O)[C@@H]1Cc2ccccc2CN1C(=O)[C@@H](NC(=O)[C@@H](N)Cc1ccccc1)C(C)C)[C@@H](C)O)C(=O)NCC(=O)N1CCC[C@H]1C(=O)N[C@@H](Cc1ccccc1)C(=O)N[C@@H](C)C(=O)N[C@@H](Cc1ccccc1)C(=O)O
0.7 | – | – | COC(=O)[C@H]1[C@H](NC(=O)[C@@H](NC(=O)[C@@H](N)Cc2ccccc2)C(C)C)[C@@H]1C(=O)N[C@H](C(=O)N[C@@H](CC(=O)O)C(=O)N[C@H](C(=O)NCC(=O)N1CCC[C@H]1C(=O)N[C@@H](Cc1ccccc1)C(=O)N[C@@H](C)C(=O)N[C@@H](Cc1ccccc1)C(=O)O)C(C)C)[C@@H](C)O
8.4 | 25.1 | – | H-FVATDVGPFAF-OH
13.6 | – | 76.8 | H-FVPTDVGAFAF-OH
0.006 | 31.6 | – | CC(C)[C@H](NC(=O)[C@H](CC(=O)O)NC(=O)[C@@H](NC(=O)[C@@H]1C[C@@H](O)CN1C(=O)[C@@H](NC(=O)[C@@H](N)Cc1ccccc1)C(C)C)[C@@H](C)O)C(=O)NCC(=O)N1CCC[C@H]1C(=O)N[C@@H](Cc1ccccc1)C(=O)N[C@@H](C)C(=O)N[C@@H](Cc1ccccc1)C(=O)O
0.002 | 10 | – | CC(C)[C@H](NC(=O)[C@H](CC(=O)O)NC(=O)[C@@H](NC(=O)C(C)(C)NC(=O)[C@@H](NC(=O)[C@@H](N)Cc1ccccc1)C(C)C)[C@@H](C)O)C(=O)NCC(=O)N1CCC[C@H]1C(=O)N[C@@H](Cc1ccccc1)C(=O)N[C@@H](C)C(=O)N[C@@H](Cc1ccccc1)C(=O)O
0.02 | – | 14 | CC(C)[C@H](NC(=O)[C@H](CC(=O)O)NC(=O)[C@@H](NC(=O)[C@@H]1CCCN1C(=O)[C@@H](NC(=O)[C@@H](N)Cc1ccccc1)C(C)C)[C@@H](C)O)C(=O)NCC(=O)N1CCC[C@H]1C(=O)N[C@@H](Cc1ccccc1)C(=O)N[C@@H](C)C(=O)N[C@@H](Cc1ccccc1)C(=O)O
